Compound activity from PubChem.
Shown is part of a subset that was picked to be rich in hits.
NOD2-RIPK2 inh – blocks binding of human NOD2 to RIPK2; O43353; CHO BLA complementation NOD2-RIPK2, CCF4 ratio; inhibition, % at 4.98 µM; 360,000 tested, 0.38% active; AID 624267; in the data active means inhibition above about 21%
UPR XBP1 act – adaptive UPR (XBP1) activation; CHO-XBP1 luciferase reporter, IRE1-XBP1 UPR activation, luminescence; percent of tunicamycin response, DMSO as zero; 330,000 tested, 0.33% active; activation, % at 20 µM;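 active means versus positive control, 20 µM dose yields 30% or more activation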
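Assay system: IRE1-XBP1 luciferase reporter CHO line. Input: 1000 cells/well. Buffer or medium: F12 with 10% serum. Doses: 20 µM, 1% DMSO. Times: overnight seeding at 37 °C, 6 h compound treatment at 37 °C. Technique: Steady-Glo luciferase glow luminescence, 10 min after reagent addition.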
CHOP UPR activ – apoptotic UPR (CHOP) activation | CHO-CHOP luciferase reporter, luminescence; percent of tunicamycin response over DMSO baseline | activation, % at 10 µM | 330,000 tested, 0.34% active | AID 449763;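 active means at 10 µM dose, activation of 40% or more, normalized to positive control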
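Test system: CHO CHOP reporter cells. Input: 500 CHO-CHOP cells per well. Medium: F12 with 10% FBS. Technique: luciferase luminescence. Measure: percent activation relative to tunicamycin control. Dosing: 10 µM compound, 0.5% DMSO. Timing: 16-18 h cell attachment, then 6 h compound exposure, 37 °C.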
CHOP inhibitor – inhibitors of CHOP induction in ER stress response. CHO-K1 CHOP-promoter luciferase, tunicamycin-induced, 15-18 h. inhibition, % at 10 µM. 220,000 tested, 3.8% active;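 active means compounds that reduced the stress-induced luciferase reporter signal by more than about 70% of percent inhibition, limit read from the data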
TLR4-MyD88 BLA – inhibitors of human TLR4-MyD88 binding; O00206+Q99836; HeLa CL3-4 TLR4/MyD88 BLA complementation, FRET ratio; inhibition, % at 8.4 µM; 200,000 tested, 0.18% active; in the data active means inhibition above about 25%
TLR9-MyD88 inh – inhibitors of human TLR9-MyD88 binding. Q9NR96+Q99836. 340,000 tested, 0.21% active. inhibition, % at 4.98 µM. AID 504734. CHO BLA complementation TLR9-MyD88, CCF4 FRET ratio;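 active means inhibition above the mean over all tested compounds plus 3 SD, cut at about 21% in these data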
A number is an active result; i = inactive; nt = no result shown.

SMILES	NOD2-RIPK2 inh	UPR XBP1 act	CHOP UPR activ	CHOP inhibitor	TLR4-MyD88 BLA	TLR9-MyD88 inh
COc1ccccc1/C=C/CN1CCC(Oc2cc(C(=O)NC3CC3)ccc2OC)CC1	i	i	i	nt	nt	i
CCc1noc(C)c1C(=O)NNC(=O)c1cc(OC)cc(OC)c1	i	i	i	nt	nt	i
O=C(CSc1nnc(CNc2cccc(Cl)c2)o1)OC1CCCCC1	i	i	i	80	i	i
CCCc1cc(=O)oc2cc(C)cc(OCC(=O)N3C[C@H]4C[C@@H](C3)c3cccc(=O)n3C4)c12	i	nt	nt	nt	nt	nt
O=C(CSc1cccc[n+]1[O-])Nc1ccccc1Oc1ccccc1	i	i	108	i	i	i
Cc1[nH]c2ccccc2c1C(O)CN1CCN(c2cccc(C(F)(F)F)c2)CC1 (stereo not drawn)	i	i	i	74	i	i
Cc1ccc(C)c(NC(=O)c2ccccc2O)c1	i	i	i	77	i	i
CC(C)NC(=O)COC(=O)c1ccccc1C(=O)c1ccccc1	i	i	i	i	i	i
Cn1c(C(C)(O)C(O)c2ccccc2)nc2ccccc21 (stereo not drawn)	nt	i	i	i	i	nt
c1ccc2c(OCCCN3CCCCCC3)cccc2c1	i	i	i	nt	nt	i
Cc1ccc(NC(=O)CSc2nc3ccc(Nc4nc(N5CCOCC5)nc(N5CCOCC5)n4)cc3s2)cc1	i	78	i	nt	nt	i
CCc1c(O)nc(SCC(=O)Nc2ccc(Cl)cc2)n(-c2ccccc2)c1=O	i	nt	nt	nt	nt	i
CC(C)(C)C(=O)NC(=S)Nc1cc(C(F)(F)F)ccc1N1CCOCC1	i	i	i	i	i	i
COc1ccc(C(=O)NCC(=O)N/N=C/C=C/c2ccccc2)cc1OC	i	i	i	i	i	i
COc1cc(F)ccc1-c1csc(C(C)(O)c2ccccc2)n1 (stereo not drawn)	i	nt	nt	nt	nt	nt
O=C(Cn1ncc2c(=O)oc3ccccc3c21)Nc1nc2ccccc2s1	nt	nt	nt	88	i	nt
CCOC(=O)c1c(N)nn(C(=O)C(C)(C)C)c1-c1ccccc1	i	i	i	94	i	i
O=C(CSc1cccc(C(F)(F)F)c1)N1CCN(S(=O)(=O)c2ccccc2)CC1	i	i	i	81	i	i
C=CCOC(=O)C1=C(C)NC(SCC(N)=O)=C(C#N)C1c1ccc(C)cc1 (stereo not drawn)	i	i	i	i	nt	i
Cc1cc(S(=O)(=O)N2CCCCCC2)c(Cl)cc1Cl	i	i	i	80	i	i
O=C(CNc1ccc(Oc2ccccc2)cc1)N1CCOCC1	i	i	i	i	i	i
OC[C@@H]1CN(CCNc2ccccc2)C[C@H](n2cnc3c(NCc4ccncc4)ncnc32)O1	i	nt	nt	nt	nt	nt
Cc1ccc2cc3cc(C(=O)N4CCN(Cc5ccccc5)CC4)sc3nc2c1	i	i	i	74	i	i
COc1ccc(CNc2nc3c(c(C(F)(F)F)n2)CCCCC3)cc1	nt	nt	nt	90	i	nt
NC(=O)c1sc2nc3c(c(-c4cccs4)c2c1N)CCCC3	nt	nt	nt	76	i	nt
SMILES	NOD2-RIPK2 inh	UPR XBP1 act	CHOP UPR activ	CHOP inhibitor	TLR4-MyD88 BLA	TLR9-MyD88 inh
CCC(C)(C)n1nnnc1C(c1cccnc1)N1CCC(Cc2ccccc2)CC1 (stereo not drawn)	i	i	i	i	i	i
O=C(NN1C(=O)NC2(CCCCC2)C1=O)c1ccc(-c2ccc([N+](=O)[O-])cc2)o1	i	i	i	nt	nt	i
CCOC(=O)c1c(N)sc(C(O)(C(F)(F)F)C(F)(F)F)c1-c1ccccc1	i	i	i	105	i	i
COCCCN1C(=O)c2ccc(C(=O)N3CCN(c4ccccc4OC)CC3)cc2C1=O	i	i	i	nt	nt	i
COc1ccc([C@@H]2C[C@@H](c3ccccc3)Oc3c(C)ccc(C(C)C)c32)cc1	nt	i	i	nt	nt	nt
O=C(CCC(=O)c1ccc(F)cc1)Nc1cc(Cl)cc(Cl)c1	i	i	i	84	i	i
COc1cccc(NC(=O)Nc2cccc(C(=O)O)c2)c1	i	i	i	76	i	i
C[n+]1cccc(C2C(C#N)=C(N)Oc3c2ccc2ccccc32)c1 (stereo not drawn)	i	i	i	i	nt	i
O=C(CCCN1C(=O)/C(=C/c2ccccc2Cl)SC1=S)NNC(=O)c1ccc(Cl)cc1Cl	i	i	i	95	nt	i
O=C(Nc1ccccc1)c1nn(-c2ccccc2)c(=O)cc1C(F)(F)F	i	i	i	73.0	i	i
O=Cc1ccc(N2CCCC2)c([N+](=O)[O-])c1	i	i	i	i	i	i
Cn1ccnc1Sc1nc2ccccc2nc1NS(=O)(=O)c1ccccc1	i	i	i	i	i	i
COc1ccc(C(=O)NC(=S)Nc2ccc(N3CCOCC3)cc2)cc1Cl	i	i	i	nt	nt	i
COCCOC(=O)c1c(C)oc2ccc(O)c(CN3CCC(C)CC3)c12 (tested in a mixture with another compound)	i	nt	nt	nt	nt	i
Cc1cc(C)cc(-n2c3nc4ccccc4nc3c3c(=O)n(Cc4ccco4)cnc32)c1	i	i	i	103	i	i
C=CCNCc1ccccc1[N+](=O)[O-]	i	i	i	nt	nt	i
Cc1cc(C)nc(-n2nc(C)cc2NC(=O)c2cccc(S(=O)(=O)N3CCCCC3)c2)n1	nt	nt	nt	106.8	i	nt
CCc1nnc(NC(=O)Cn2c(=O)oc3ccccc32)s1	i	i	i	i	i	i
CCc1ccc(OCC(=O)NC(NC(=S)Nc2ccccc2C)C(Cl)(Cl)Cl)cc1 (stereo not drawn)	i	i	i	i	i	i
CCOc1ccc(-c2ccc(/C=C3/C(=N)N4C(C)=CSC4=NC3=O)o2)c([N+](=O)[O-])c1	i	i	i	88	i	i
CCc1nc2ccc(C(=O)Nc3cccc(OCC(=O)N(C)C)c3)cn2c1N(C)Cc1ccc(OC)cc1	i	nt	nt	nt	nt	nt
COc1cc(/C=C(/C#N)C(=O)Nc2ccccc2)c(Br)cc1OCc1ccc(C(=O)O)cc1	i	i	i	80	nt	i
Cc1cc(Cl)c(S(=O)(=O)N2CCSCC2)cc1OCC(=O)NC1CCCCC1	i	i	i	i	i	i
Cc1ccc(C(=O)CC(=O)c2cccc(F)c2)c(O)c1	i	i	i	89	i	i
CC(=O)Nc1sc2c(c1CN1CCCC1)CCCC2	i	i	i	i	nt	i
O=c1oc2ccc(Cl)cc2cc1-c1nnc(Nc2cccc(C(F)(F)F)c2)s1	i	i	i	i	i	i
O=C(Nc1ccc2c(c1)OCO2)c1cc(C2CCCN(C(=O)C3CCCCC3)C2)on1 (stereo not drawn)	i	nt	nt	nt	nt	nt
COc1cc2c(cc1OC)C1(CCCC1)C(N)=C2C#N	i	i	i	70	i	i
O=C(Nc1ccccc1N(C(=O)c1ccco1)S(=O)(=O)c1cccs1)c1ccco1	i	i	i	85	i	i
